Reference: publication PMC4797290 (Nucleic Acids Research, 2016)
No end group written: not given here.

What was measured:
Format in all cases: cell-based, Escherichia coli
[1] = tested on: E. coli SQ110 DTC 23S rRNA A2503C mutant; experiment: MIC determination, E. coli SQ110 DTC 2503C mutant; conditions: 23S rRNA mutant 2503C; highest concentration 100 μM
Procedure, shortened: (§1)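 E. coli SQ110 DTC background (single chromosomal rrn allele, tolC knockout) carrying 23S rRNA mutations. Cells grown exponentially in LB, diluted to A650 0.005 in 96-well plates. Peptide added in LB and 2-fold serially diluted from a top final concentration of 100 μM. Incubated overnight at 37°C with shaking. Growth read by alamarBlue addition.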

[2] = tested on: E. coli SQ110 DTC 23S rRNA 2059C mutant; experiment: MIC determination, E. coli SQ110 DTC 2059C mutant; conditions: 23S rRNA mutant 2059C, first line so labelled (r6); highest concentration 100 μM
Procedure, shortened: as §1

[3] = tested on: E. coli SQ110 DTC 23S rRNA A2503C/A2059G double mutant; experiment: MIC determination, E. coli SQ110 DTC 2503C/2059G double mutant; conditions: 23S rRNA double mutant; highest concentration 100 μM
Procedure, shortened: as §1

RRIRPRPPRLPRPRPRPLPFPRPGPRPIPRPLPFP [Bac7_1–35]
0.75 µmol/L: MIC, SQ110 DTC 2503C [1] | MIC, SQ110 DTC 2059C [2] | MIC, SQ110 DTC 2503C/2059G [3]
